Most compounds without a hit are left out; they make up all but 2.9% or so of the library.
PfM18AAP inh = blocks P. falciparum M18 aspartyl aminopeptidase; recombinant PfM18AAP, H-Glu-NHMec fluorogenic cleavage; inhibition, % at 7.35 µM; hit rate 1.2% among 290,000;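 active = inhibition above the campaign mean inhibition over all tested compounds plus 3 SD, cut at about 28% in these data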;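 note: 0% = plate median of test compound wells and 100% = 2 mM ZnCl2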
PfGluPho inh = PfG6PD (Plasmodium falciparum) enzyme inhibition. PfGluPho enzyme, NADPH resazurin-diaphorase fluorescence. inhibition, % at 20 µM. hit rate 0.78% among 350,000. AID 504690;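 active = inhibition reaching at least a set limit at 20 µM in the primary screen, cut at about 59% in these data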;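 note: 0% = DMSO wells with substrate and 100% = DMSO wells lacking glucose-6-phosphate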
EBNA-1 inh = blocks EBNA-1 binding to DNA; EBNA-1 DNA binding, fluorescence polarization; inhibition, % at 14.8 µM; hit rate 0.34% among 300,000; in the data active = inhibition above about 28%
ZTA counter = ZTA (EBV) inhibition in EBNA-1 counter-screen. P03206. ZTA-DNA binding, fluorescence polarization. inhibition, % at 11 µM. hit rate 0.15% among 320,000. AID 2234; in the data active = inhibition above about 33%
Target sequence (P03206 whole entry, looked up): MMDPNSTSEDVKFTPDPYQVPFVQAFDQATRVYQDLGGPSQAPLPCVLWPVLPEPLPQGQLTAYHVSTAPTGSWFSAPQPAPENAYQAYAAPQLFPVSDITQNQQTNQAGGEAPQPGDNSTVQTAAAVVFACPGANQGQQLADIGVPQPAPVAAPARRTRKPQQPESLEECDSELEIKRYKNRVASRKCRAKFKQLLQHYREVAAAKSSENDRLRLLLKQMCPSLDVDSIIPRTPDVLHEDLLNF
Apaf-1 inh = blocks human Apaf-1 apoptosome activity; O14727; inhibition, % at 20 µM; hit rate 0.71% among 330,000; AID 489030; reconstituted apoptosome caspase-3 activity, DEVD-Rh110 fluorescence; active = inhibition of at least 40% at 20 µM;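 note: plate controls were DMSO wells for no effect and DEVD-CHO caspase inhibitor wells for full effect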
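Assay system – apoptosome proteins · Medium – Hepes buffer, pH 7.5 · Also added – cytochrome c with DEVD-Rh110 · Timing – 30 min compound preincubation, 50 min activation, room temperature · Detection – Rh110 fluorescence, excitation 480 nm, emission 540 nm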
UBC13 polyUb = inhibitors of human UBC13 polyubiquitin chain formation; P61088; TR-FRET; inhibition, % at 20 µM; hit rate 0.47% among 330,000; in the data active = inhibition above about 45%, passing the limit was not always enough; inconclusive = no clear call, values can overlap the other calls
Target sequence (P61088 whole entry, looked up): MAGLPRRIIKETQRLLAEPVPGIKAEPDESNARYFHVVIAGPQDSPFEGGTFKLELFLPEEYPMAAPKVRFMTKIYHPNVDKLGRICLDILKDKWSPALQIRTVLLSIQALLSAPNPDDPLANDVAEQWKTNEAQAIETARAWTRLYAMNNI
Casp3 counter = caspase-3 inhibition (UBC13 counter-screen). hit rate 4% among 1,400. inhibition, % at 20 µM. AID 488856. Recombinant caspase-3, Caspase-Glo 3/7 luminescence, 60 min. shares compounds with UBC13 polyUb;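 active = mean inhibition across replicates above about 26%, limit read from the data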;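 note: plate controls were DMSO with caspase-3 for no effect and DMSO wells lacking enzyme for full effect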
Target sequence (P42574 whole entry, looked up): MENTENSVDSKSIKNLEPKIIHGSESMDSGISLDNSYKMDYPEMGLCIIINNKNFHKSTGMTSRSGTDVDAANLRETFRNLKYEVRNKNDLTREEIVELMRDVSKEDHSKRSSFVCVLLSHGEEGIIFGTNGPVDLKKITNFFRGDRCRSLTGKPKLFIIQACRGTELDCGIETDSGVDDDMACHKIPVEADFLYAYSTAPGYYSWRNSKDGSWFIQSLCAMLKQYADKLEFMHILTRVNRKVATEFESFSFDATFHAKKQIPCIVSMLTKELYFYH
UBC13 confirm = human UBC13 polyubiquitin inhibition, confirmed; shares compounds with UBC13 polyUb; UBC13 polyubiquitination, TR-FRET, biochemical; inhibition, % at 10 µM; hit rate 68% among 1,400; in the data active = inhibition above about 45%; inconclusive = no clear call, values can overlap the other calls
Active calls of the source: *.

COC(=O)c1c(NC(=O)c2nc3ccccc3s2)sc2c1CCN(C(C)=O)C2 was read as PfM18AAP inh -7.4, PfGluPho inh 18.1, EBNA-1 inh -5.5, ZTA counter -6.7, Apaf-1 inh 18.4, UBC13 polyUb 103.5*, Casp3 counter -2.3 and UBC13 confirm 94.0*.
For CN(C)CCCNc1cc(C(C)(C)C)nc2c(-c3ccccc3)cnn12 the results were PfM18AAP inh 6.3, PfGluPho inh 7.0, EBNA-1 inh -1.0, ZTA counter 17.7, Apaf-1 inh 15.2, UBC13 polyUb 66.1*, Casp3 counter 0.6 and UBC13 confirm 34.1.
For COc1ccc2sc(-c3ccccc3OC)c(C#Cc3cncn3C)c2c1 the results were PfGluPho inh -5.0, Apaf-1 inh 21.6, UBC13 polyUb 51.4*, Casp3 counter -0.4 and UBC13 confirm 38.4.
NC(=S)N/N=C/c1cccc(/C=N/NC(N)=S)c1 was read as PfM18AAP inh 8.9, PfGluPho inh 28.7, EBNA-1 inh 8.7, ZTA counter 4.4, Apaf-1 inh -18.0 and UBC13 polyUb 4.0.
For CCc1cccc2c(C(=O)C(NC(C)CC)c3ccccc3)c[nH]c12 (stereo unspecified) the results were PfM18AAP inh 6.7, PfGluPho inh 2.6, EBNA-1 inh 5.8, ZTA counter 9.7, Apaf-1 inh 4.9, UBC13 polyUb 79.2*, Casp3 counter 0.7 and UBC13 confirm 101.3*.
`CCOC(=O)N1CCN(C(=O)c2ccc3c(c2)N(Cc2ccc(F)cc2)CCS3)CC1` gave PfM18AAP inh 7.6, PfGluPho inh 24.2, EBNA-1 inh 0.8, ZTA counter 3.1, Apaf-1 inh 22.8, UBC13 polyUb 47.7*, Casp3 counter 0.0 and UBC13 confirm 32.7.
C#CCOCCOCCOCCNc1nc(N2CCN(C(=O)[C@H]([C@@H](C)CC)n3cc(CCCN=C(N)N)nn3)CC2)nc(N2CCN(C(=O)[C@H](CCCCN)n3cc(CCCC)nn3)CC2)n1 was read as PfM18AAP inh -6.1, PfGluPho inh 6.7, EBNA-1 inh -2.3, ZTA counter -14.0, Apaf-1 inh 22.4, UBC13 polyUb 71.0*, Casp3 counter 0.3 and UBC13 confirm 46.7*.
For COc1ccc2cc1Oc1ccc(cc1)C[C@H]1c3c(cc(OC)c4c3Oc3c(ccc5c3[C@H](C2)N(C)CC5)O4)CCN1C the results were PfGluPho inh 24.1, Apaf-1 inh 59.5*, UBC13 polyUb 79.9*, Casp3 counter -0.5 and UBC13 confirm 77.5*.
Screening CSCCC(NC(=O)c1ccccc1Cl)C(=O)N1CCN(C(C)=O)CC1 (stereo unspecified) returned PfGluPho inh -4.1, ZTA counter -2.4, Apaf-1 inh -9.8 and UBC13 polyUb 10.1.
COc1cccc(NC(=O)CN(C)C(=O)CC2Sc3ccccc3NC2=O)c1 (stereo unspecified) was read as PfGluPho inh 5.8, ZTA counter 4.7, Apaf-1 inh 2.8 and UBC13 polyUb -16.5.
`O=C(NCCCN1CCCC1)c1ccc2c(c1)N(Cc1ccccc1)CCS2` gave PfM18AAP inh -1.9, PfGluPho inh 1.9, EBNA-1 inh 1.1, ZTA counter -8.7, Apaf-1 inh -10.5, UBC13 polyUb 54.8*, Casp3 counter -1.9 and UBC13 confirm 68.8*.
COc1cc(/C=C(\C#N)C(N)=O)ccc1OCc1c(C)no[n+]1[O-] was read as PfM18AAP inh -6.1, PfGluPho inh 16.5, EBNA-1 inh -2.7, ZTA counter -5.3, Apaf-1 inh -4.2 and UBC13 polyUb -2.4.
Cc1cccc(NC(=O)c2ccccc2NC(=O)c2ccco2)c1 was read as PfM18AAP inh -8.5, PfGluPho inh 5.2, EBNA-1 inh 4.1, ZTA counter -1.9, Apaf-1 inh 5.6 and UBC13 polyUb 2.1.
Screening COc1ccc(-c2sc3ccccc3c2C#Cc2cncn2C)cc1 returned PfGluPho inh 7.6, Apaf-1 inh 31.3, UBC13 polyUb 58.7*, Casp3 counter -0.6 and UBC13 confirm 43.8.
CSc1sc(-c2nnc(SCC(=O)Nc3ccccc3)n2C)c2c1C=CCC2 was read as PfM18AAP inh -14.1, PfGluPho inh 12.7, EBNA-1 inh 12.3, ZTA counter 19.5, Apaf-1 inh -8.7, UBC13 polyUb 53.6*, Casp3 counter -1.2 and UBC13 confirm inconclusive.
For Cn1c(=O)cc(OCCCC(=O)NCCN2CCN(c3ccccc3F)CC2)c2ccccc21 the results were PfM18AAP inh 3.2, PfGluPho inh 3.9, EBNA-1 inh 10.7, ZTA counter 7.6, Apaf-1 inh 7.0, UBC13 polyUb 57.1*, Casp3 counter 0.1 and UBC13 confirm 37.9.
Cn1c(=O)cc(OCC(=O)NCCCN2CCN(c3ccccc3F)CC2)c2ccccc21 was read as PfM18AAP inh 5.9, PfGluPho inh -5.7, EBNA-1 inh -11.7, ZTA counter -22.9, Apaf-1 inh 0.9 and UBC13 polyUb -10.8.
Screening COc1cc(C(CCN2CCCCC2)c2c(OC)cc(OC)c3c(-c4ccccc4)cc(=O)oc23)cc(OC)c1OC (stereo unspecified) returned PfGluPho inh 4.1, EBNA-1 inh -4.6, ZTA counter -2.8, Apaf-1 inh 18.2, UBC13 polyUb 47.9*, Casp3 counter -1.5 and UBC13 confirm 28.8.
For O=C(CCCCn1c(=O)c2ccccc2n(Cc2ccccc2)c1=O)NC1CCN(Cc2ccccc2)CC1 the results were PfM18AAP inh 7.4, PfGluPho inh -1.4, EBNA-1 inh 8.5, ZTA counter 17.7, Apaf-1 inh 4.0, UBC13 polyUb 94.2*, Casp3 counter 1.2 and UBC13 confirm 108.3*.
Screening CCOc1ccc(Nc2nc(NCC3CCCO3)c3ccccc3n2)cc1 (stereo unspecified) returned PfM18AAP inh 2.1, PfGluPho inh 0.8, EBNA-1 inh -3.6, ZTA counter 17.5, Apaf-1 inh 20.7, UBC13 polyUb 66.3*, Casp3 counter -0.1 and UBC13 confirm 86.2*.
`CCOC(=O)CSc1nc2ccccc2c(=O)n1CCCCCC(=O)NCc1ccco1` gave PfM18AAP inh -9.9, PfGluPho inh -6.8, EBNA-1 inh -2.8, ZTA counter 25.6, Apaf-1 inh 12.3, UBC13 polyUb 46.6*, Casp3 counter -1.2 and UBC13 confirm 47.0*.
CN(C)CCOC(=O)c1ccc2[nH]c3c(c2c1)CSCC3 was read as PfM18AAP inh -11.9, PfGluPho inh 33.2, EBNA-1 inh 9.1, ZTA counter 13.8, Apaf-1 inh 14.6, UBC13 polyUb 62.2*, Casp3 counter -2.5 and UBC13 confirm 52.7*.
`C#CCOCCOCCOCCNc1nc(N2CCN(C(=O)CCCCCCCCCCNC(=O)[C@H](CCCCN)n3cc(C[C@@H](C)CC)nn3)CC2)nc(N2CCN(C(=O)CCCCCCCCCCNC(=O)[C@H](CCCN=C(N)N)n3cc(C[C@@H](C)CC)nn3)CC2)n1` gave PfGluPho inh 52.1, EBNA-1 inh 10.4, ZTA counter 70.1*, Apaf-1 inh 54.9*, UBC13 polyUb 125.0*, Casp3 counter -0.7 and UBC13 confirm 124.6*.
COc1ccc(-c2oc3c4c(cc(OC)c3c(=O)c2CC=C(C)C)OC(C)(C)C=C4)c(OC)c1 was read as EBNA-1 inh 3.1, ZTA counter -6.8, Apaf-1 inh 18.5 and UBC13 polyUb -10.1.

Source: PubChem BioAssay (several laboratories)
